Results on two compounds are retold here after article PMC12657421 (International Journal of Pharmaceutics: X, 2025).

The nature of data set [1]: Equilibrium solubility, shake-flask method. Format: physicochemical. Conditions: pH 1.2, pH 4.5, pH 6.8, 37 °C. A digest of the protocol: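 Shake-flask method: excess solid stirred in 5 mL of water or pH 1.2, 4.5 or 6.8 buffer at 37 °C for 72 h. Samples were centrifuged, and the supernatant was assayed directly by HPLC using a modified Chinese Pharmacopoeia method.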
A short description of data set [2]: In vitro powder dissolution in pH 6.8 and pH 7.0 media. The data set is classed as physicochemical. A digest of the protocol: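 60 mg emodin, or an equivalent amount of cocrystal, added to 900 mL of pH 6.8 or pH 7.0 medium at 37 °C with propeller at 100 rpm. Autosampled 1 mL at 10–720 min (nine points), centrifuged 13,400 rpm for 10 min, supernatant by HPLC. Run in triplicate.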

The format of data set [3] is in vivo, Sprague Dawley rats. A digest of the protocol: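 Male SD rats (250 ± 20 g), acclimated one week, n = 6 per group, oral single dose. Plasma separated at 4 °C, stored −80 °C, acetonitrile-precipitated with chrysophanol internal standard and diluted with water. Emodin quantified by HPLC-MS/MS, C18 column at 40 °C, triple quadrupole.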
The conditions of data set [4]: ref NIST (National Institute of Standards and Technology, n.d); cited from earlier work.
Setting [5] is: male, Sprague Dawley, rat, plasma, po, 100 mg/kg.

As to `Cc1cc(O)c2c(c1)C(=O)c1cc(O)cc(O)c1C2=O` [EMO, Emodin], in data set [1], the “Solubility in purified water and three other media” value was “negligible solubility”. In addition, in data set [2], the “Apparent dissolution (detectability)” value is on record as “undetectability”. Further, in data set [3] (setting [5]), the AUC(0-inf) – broadly, the area under the concentration-time curve extrapolated to infinity – amounted to 33400 ng·h/mL; the AUC(0-t) (as a rule, the area under the concentration-time curve up to a stated or last time point) worked out at 2370 ± 947 ng·h/mL; the peak concentration (Cmax) (commonly the peak of the concentration-time curve) was 274 ± 160 ng/mL; the MRT inf (commonly a mean duration of stay, worked out from the concentration-time curve) turned out to be 5.9 ± 5.41 h. Further, in data set [3] (setting [5]), the MRT last (in general, the average time that molecules of a dose stay in the body) turned out to be 10.3 ± 1.94 h; the Tmax (as a rule, the time from dosing to the highest level) was determined as 11 ± 1.67 h; the half-life (as a rule, the time needed for the level to fall by half in the phase considered) was 4.13 ± 1.97 h. Also, the CLz in data set [3] (rats, oral, EMO 100 mg/kg or equimolar cocrystal, plasma EMO, n = 6) worked out at 4 ± 3 mL/h/kg.

In the case of `Cc1nc(C)c(C)nc1C` [TMP, Tetramethylpyrazine], the Sublimation enthalpy in data set [4] is 22.6 kcal/mol.
